In ChEMBL document CHEMBL1123488, “Agents for the treatment of brain edema. 2. [(2,3,9,9a-Tetrahydro-3-oxo-9a-substituted-1H-fluoren-7-yl)oxy]+ ++alkanoi c acids and some of their analogues” (J Med Chem, 1986):

Legend:
[1] = species: Rattus norvegicus; test: Compound was tested for inhibition of HCO3- dependent swelling of rat cerebrocortical slices at concentration of (10e-3) M; type: functional
Summary of the method: (§1)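 Cerebrocortical slices were weighed and incubated in Warburg flasks at 22 °C in medium of KCl 27, NaCl 100, glucose 10 and KH2PO4 1.2 mmol/L (27 mM K+ HEPES). HCO3- (5 mM) was added from the side arm for the final 40 min, and the compound was present throughout the 60 min. Swelling = (final − initial wet weight)/initial wet weight × 100. Two-tailed t-test versus 27 K + HCO3-.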

[2] = species: Cavia porcellus; test: Compound was tested for inhibition of sodium ion uptake in guinea pig cerebrocortical slices at concentration of (10e-6) M; type: functional
[3] = system: Felis catus; test: In vivo activity in the acceleration-deceleration head injury assay at dose of 5 mg/kg; 7/22
[4] = species: Cavia porcellus; test: Compound was tested for inhibition of chloride ion uptake in guinea pig cerebrocortical slices at concentration of (10e-6) M; type: functional
Summary of the method: (§2)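 Slices were incubated 60 min at 22 °C in 27 mM K+ medium with 5 mM HCO3- added for the last 40 min, with the compound present throughout. Slices were then filtered off, reweighed and homogenized (10% w/v) in 1 N perchloric acid. The supernatant was assayed for electrolytes, expressed as µmol/g initial wet weight. Two-tailed t-test versus 27 K + HCO3-.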

[5] = species: Rattus norvegicus; test: Compound was tested for inhibition of sodium ion uptake in rat cerebrocortical slices at concentration of (10e-6) M; type: functional
[6] = species: Rattus norvegicus; test: Compound was tested for inhibition of sodium ion uptake in rat cerebrocortical slices at concentration of (10e-8) M; type: functional
[7] = species: Rattus norvegicus; test: Compound was tested for inhibition of HCO3- dependent swelling of rat cerebrocortical slices at concentration of (10e-6) M; type: functional; summary of the method: as §1
[8] = species: Cavia porcellus; test: Compound was tested for inhibition of chloride ion uptake in guinea pig cerebrocortical slices at concentration of (10e-7) M; type: functional; summary of the method: as §2
[9] = species: Cavia porcellus; test: Compound was tested for inhibition of potassium ion uptake in guinea pig cerebrocortical slices at concentration of (10e-9) M; type: functional
[10] = species: Cavia porcellus; test: Compound was tested for inhibition of potassium ion uptake in guinea pig cerebrocortical slices at concentration of (10e-8) M; type: functional; summary of the method: as §2
[11] = system: Felis catus; test: In vivo activity in the acceleration-deceleration head injury assay at dose of 2.5 mg/kg; 5/21
[12] = species: Cavia porcellus; test: Compound was tested for inhibition of HCO3- dependent swelling of guinea pig cerebrocortical slices at concentration of (10e-7) M; type: functional; summary of the method: as §1
[13] = species: Cavia porcellus; test: Compound was tested for inhibition of sodium ion uptake in guinea pig cerebrocortical slices at concentration of (10e-10) M; type: functional
[14] = species: Cavia porcellus; test: Compound was tested for inhibition of sodium ion uptake in guinea pig cerebrocortical slices at concentration of (10e-8) M; type: functional
[15] = species: Felis catus; test: Compound was tested for inhibition of chloride ion uptake in cat cerebrocortical slices at concentration of (10e-10) M; type: functional; summary of the method: as §2
[16] = species: Rattus norvegicus; test: Compound was tested for inhibition of chloride ion uptake in rat cerebrocortical slices at concentration of (10e-6) M; type: functional; summary of the method: as §2
[17] = species: Cavia porcellus; test: Compound was tested for inhibition of sodium ion uptake in guinea pig cerebrocortical slices at concentration of (10e-9) M; type: functional
[18] = species: Rattus norvegicus; test: Compound was tested for inhibition of potassium ion uptake in rat cerebrocortical slices at concentration of (10e-3) M; type: functional
[19] = species: Felis catus; test: Compound was tested for inhibition of HCO3- dependent swelling of cat cerebrocortical slices at concentration of (10e-11) M; type: functional; summary of the method: as §1
[20] = species: Cavia porcellus; test: Compound was tested for inhibition of chloride ion uptake in guinea pig cerebrocortical slices at concentration of (10e-11) M; type: functional; summary of the method: as §2
[21] = species: Rattus norvegicus; test: Compound was tested for inhibition of chloride ion uptake in rat cerebrocortical slices at concentration of (10e-3) M; type: functional; summary of the method: as §2
[22] = species: Cavia porcellus; test: Compound was tested for inhibition of potassium ion uptake in guinea pig cerebrocortical slices at concentration of (10e-11) M; type: functional; summary of the method: as §2
[23] = system: Felis catus; test: In vivo activity in the acceleration-deceleration head injury assay at dose of 1 mg/kg; 12/25
[24] = species: Cavia porcellus; test: Compound was tested for inhibition of sodium ion uptake in guinea pig cerebrocortical slices at concentration of (10e-12) M; type: functional
[25] = species: Felis catus; test: Compound was tested for inhibition of HCO3- dependent swelling of cat cerebrocortical slices at concentration of (10e-12) M; type: functional; summary of the method: as §1
[26] = species: Rattus norvegicus; test: Compound was tested for inhibition of HCO3- dependent swelling of rat cerebrocortical slices at concentration of (10e-4) M; type: functional; summary of the method: as §1
[27] = species: Felis catus; test: Compound was tested for inhibition of K+ ion uptake in cat cerebrocortical slices at concentration of (10e-11) M; type: functional; summary of the method: as §2
[28] = species: Felis catus; test: Compound was tested for inhibition of sodium ion uptake in cat cerebrocortical slices at concentration of (10e-12) M; type: functional
[29] = species: Cavia porcellus; test: Compound was tested for inhibition of chloride ion uptake in guinea pig cerebrocortical slices at concentration of (10e-12) M; type: functional; summary of the method: as §2
[30] = species: Cavia porcellus; test: Compound was tested for inhibition of potassium ion uptake in guinea pig cerebrocortical slices at concentration of (10e-6) M; type: functional; summary of the method: as §2
[31] = species: Rattus norvegicus; test: Compound was tested for inhibition of sodium ion uptake in rat cerebrocortical slices at concentration of (10e-4) M; type: functional
[32] = system: Felis catus; test: In vivo activity in the acceleration-deceleration head injury assay at dose of 2.5 mg/kg; 8-19
[33] = species: Cavia porcellus; test: Compound was tested for inhibition of HCO3- dependent swelling of guinea pig cerebrocortical slices at concentration of (10e-12) M; type: functional; summary of the method: as §1
[34] = species: Rattus norvegicus; test: Compound was tested for inhibition of potassium ion uptake in rat cerebrocortical slices at concentration of (10e-8) M; type: functional
[35] = species: Felis catus; test: Compound was tested for inhibition of chloride ion uptake in cat cerebrocortical slices at concentration of (10e-9) M; type: functional; summary of the method: as §2
[36] = species: Cavia porcellus; test: Compound was tested for inhibition of chloride ion uptake in guinea pig cerebrocortical slices at concentration of (10e-8) M; type: functional; summary of the method: as §2
[37] = species: Felis catus; test: Compound was tested for inhibition of chloride ion uptake in cat cerebrocortical slices at concentration of (10e-11) M; type: functional; summary of the method: as §2
[38] = species: Cavia porcellus; test: Compound was tested for inhibition of sodium ion uptake in guinea pig cerebrocortical slices at concentration of (10e-7) M; type: functional
[39] = system: Felis catus; test: In vivo activity in the acceleration-deceleration head injury assay at dose of 10 mg/kg; 15/19
[40] = species: Felis catus; test: Compound was tested for inhibition of K+ ion uptake in cat cerebrocortical slices at concentration of (10e-12) M; type: functional; summary of the method: as §2
[41] = species: Cavia porcellus; test: Compound was tested for inhibition of HCO3- dependent swelling of guinea pig cerebrocortical slices at concentration of (10e-8) M; type: functional; summary of the method: as §1

## CCCC12CCC(=O)C=C1c1c(cc(OCC(=O)O)c(Cl)c1Cl)C2 (single isomer, unassigned; (+))
[1]
  Swelling: 19.1%
[2]
  Activity: 115
[3]
  Deaths: 7
[4]
  Activity: 103.8
[5]
  Activity: 127
[6]
  Activity: 118.9
[7]
  Swelling: 22.7%
[8]
  Activity: 115.4
[9]
  Activity: 95.9
[10]
  Activity: 90.8
[11]
  Deaths: 5
[12]
  Swelling: 26.4%
[13]
  Activity: 108.3
[14]
  Activity: 108.6
[15]
  Activity: 91.9
[16]
  Activity: 101.5
[17]
  Activity: 110
[18]
  Activity: 60.2
[19]
  Swelling: 19.1%
[20]
  Activity: 94.8
[21]
  Activity: 106.3
[22]
  Activity: 88.9
[23]
  Deaths: 12
[24]
  Activity: 104.7
[25]
  Swelling: 21.3%
[26]
  Swelling: 22.8%
[27]
  Activity: 88.8
[28]
  Activity: 96.4
[29]
  Activity: 100.5
[30]
  Activity: 95
[31]
  Activity: 112.1
[32]
  Deaths: 8
[33]
  Swelling: 30.9%
[34]
  Activity: 75.4
[35]
  Activity: 89.3
[36]
  Activity: 103.8
[37]
  Activity: 87.9
[38]
  Activity: 125.4
[39]
  Deaths: 15
[40]
  Activity: 90.9
[41]
  Swelling: 24.4%
